Measurements published in ChEMBL document CHEMBL4028833, “Novel non-trimethoxylphenyl piperlongumine derivatives selectively kill cancer cells” (Bioorg Med Chem Lett, 2017).
Activity calls are given as the source filed them. The calls are words filed in the database; no cut-off is given here.

Tests used:
SK-HEP1 = assay: Antiproliferative activity against human SKHEP1 cells after 72 hrs by MTT assay; format: functional, cell-based; settings: SK-HEP1, 72 h
Method in brief: (§1)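 Cell growth inhibition was read by MTT assay, and IC50 values were reported.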

MDA-MB-231 = assay: Antiproliferative activity against human MDA-MB-231 cells after 72 hrs by MTT assay; format: functional, cell-based; settings: MDA-MB-231, 72 h; method in brief: as §1
HCT-116 [1] = assay: Antiproliferative activity against human HCT116 cells after 72 hrs by MTT assay; format: functional, cell-based; settings: HCT-116, 72 h; method in brief: as §1
A549 = assay: Antiproliferative activity against human A549 cells after 72 hrs by MTT assay; format: functional, cell-based; settings: A549, 72 h; method in brief: as §1
U2OS = assay: Antiproliferative activity against human U2OS cells after 72 hrs by MTT assay; format: functional, cell-based; method in brief: as §1
WI-38 = assay: Cytotoxicity against human W138 cells after 72 hrs by MTT assay; format: cell-based; settings: WI-38, 72 h; method in brief: as §1
SAOS-2 [2] = assay: Antiproliferative activity against human Saos2 cells after 72 hrs by MTT assay; format: functional, cell-based; settings: SAOS-2, 72 h; method in brief: as §1
SAOS-2 [3] = assay: Induction of apoptosis in human Saos2 cells after 24 hrs by annexin V-FITC/propidium iodide staining-based flow cytometric method; format: functional, cell-based
Method in brief: (§2)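 Apoptosis was scored by fluorescence-activated cell sorting after 24 h treatment of HCT-116 and Saos-2 cells, with DMSO controls. Cell morphology was also examined. The percentage of apoptotic cells was reported at 1 and 5 μM.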

HCT-116 [4] = assay: Induction of reactive oxygen species generation in human HCT116 cells at 10 uM after 1 hr by DCFH-DA dye-based fluorescence microscopic analysis; format: functional, cell-based
Method in brief: (§3)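 ROS was imaged by fluorescence microscopy in HCT-116 and Saos-2 cells after 1 h treatment at 10 μM. DMSO-treated cells served as the control.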

HCT-116 [5] = assay: Cell cycle arrest in human HCT116 cells assessed as accumulation at S phase 1 to 5 uM after 24 hrs by propidium iodide staining based flow cytometric method; format: functional
SAOS-2 [6] = assay: Induction of reactive oxygen species generation in human Saos2 cells at 10 uM after 1 hr by DCFH-DA dye-based fluorescence microscopic analysis relative to control; format: functional; method in brief: as §3
SAOS-2 [7] = assay: Cell cycle arrest in human Saos2 cells assessed as accumulation at G2/M phase at 1 to 5 uM after 24 hrs by propidium iodide staining based flow cytometric method; format: functional
HCT-116 [8] = assay: Induction of apoptosis in human HCT116 cells after 24 hrs by annexin V-FITC/propidium iodide staining-based flow cytometric method; format: functional, cell-based; method in brief: as §2
HCT-116 [9] = assay: Induction of reactive oxygen species generation in human HCT116 cells at 1 to 10 uM by DCFH-DA dye-based fluorescence microscopic analysis; format: functional, cell-based; settings: TDE = time-dependent effect
Method in brief: (§4)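 Cellular ROS was imaged by fluorescence microscopy in HCT-116 and Saos-2 cells. Cells were treated at 1, 5 and 10 μM for 1 h and 3 h, with a DMSO control.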

HCT-116 [10] = assay: Induction of apoptosis in human HCT116 cells at 1 uM after 24 hrs by annexin V-FITC/propidium iodide staining-based flow cytometric method; format: functional; method in brief: as §2
HCT-116 [11] = assay: Cell cycle arrest in human HCT116 cells assessed as accumulation at G0/G1 phase after 24 hrs by propidium iodide staining based flow cytometric method; format: functional
SAOS-2 [12] = assay: Induction of reactive oxygen species generation in human Saos2 cells at 1 to 5 uM after 1 to 3 hrs by DCFH-DA dye-based fluorescence microscopic analysis; format: functional, cell-based; method in brief: as §4
SAOS-2 [13] = assay: Induction of apoptosis in human Saos2 cells at 5 uM after 24 hrs by annexin V-FITC/propidium iodide staining-based flow cytometric method; format: functional; method in brief: as §2
HCT-116 [14] = assay: Induction of reactive oxygen species generation in human HCT116 cells at 1 to 5 uM after 1 to 3 hrs by DCFH-DA dye-based fluorescence microscopic analysis; format: functional, cell-based; method in brief: as §4
SAOS-2 [15] = assay: Induction of apoptosis in human Saos2 cells at 1 uM after 24 hrs by annexin V-FITC/propidium iodide staining-based flow cytometric method; format: functional; method in brief: as §2
HCT-116 [16] = assay: Induction of apoptosis in human HCT116 cells at 5 uM after 24 hrs by annexin V-FITC/propidium iodide staining-based flow cytometric method; format: functional; method in brief: as §2
SAOS-2 [17] = assay: Cell cycle arrest in human Saos2 cells assessed as accumulation at S phase at 1 to 5 uM after 24 hrs by propidium iodide staining based flow cytometric method; format: functional
SAOS-2 [18] = assay: Induction of reactive oxygen species generation in human Saos2 cells at 1 to 10 uM DCFH-DA dye-based fluorescence microscopic analysis; format: functional, cell-based; settings: TDE = time-dependent effect; method in brief: as §4
HCT-116 [19] = assay: Cell cycle arrest in human HCT116 cells assessed as accumulation at G0/G1 phase at 1 to 5 uM after 24 hrs by propidium iodide staining based flow cytometric method; format: functional
HCT-116 [20] = assay: Cell cycle arrest in human HCT116 cells accumulation at G0/G1 phase at 1 to 5 uM after 24 hrs by propidium iodide staining based flow cytometric method

SMILES	IC50 (SK-HEP1) [µM]	IC50 (MDA-MB-231) [µM]	IC50 (HCT-116 [1]) [µM]	IC50 (A549) [µM]	IC50 (U2OS) [µM]	IC50 (WI-38) [µM]	IC50 (SAOS-2 [2]) [µM]	Activity (HCT-116 [4])	also measured
O=C1C(Cl)=CCCN1C(=O)c1ccco1	13.6	19.2	5.89	18.6	8.6	> 100	3.86		
O=C1C(Br)=CCCN1C(=O)c1cnc2ccccc2c1	75.2	> 100	> 100	> 100	97.5	> 100	26.7		
O=C(/C=C/c1ccoc1)N1CCC=C(Cl)C1=O	2.78	4.97	4.37	11	2.26	> 100	1.15		
O=C(/C=C/c1ccccc1)N1CCC=C(Cl)C1=O	0.71	1.67	1.67	4.12	1.17	84.6	0.011	Active	Activity (SAOS-2 [3]): Dose-dependent effect; Activity (HCT-116 [5]): Active; fold change (FC) (SAOS-2 [6]): 2; Activity (SAOS-2 [7]): inactive; Activity (HCT-116 [8]): Dose-dependent effect; Activity (HCT-116 [9]): Tde; Activity (HCT-116 [10]): 16%; Activity (HCT-116 [11]): Dose-dependent effect; Activity (SAOS-2 [12]): Active; Activity (SAOS-2 [13]): 21.5%; Activity (HCT-116 [14]): Active; Activity (SAOS-2 [15]): 12.7%; Activity (HCT-116 [16]): 17%; Activity (SAOS-2 [17]): inactive; Activity (SAOS-2 [18]): Tde
O=C(/C=C/C(=O)N1CCC=C(Cl)C1=O)N1CCC=C(Cl)C1=O	3.96	5.04	4.2	8.6	7.29	89.5	0.82		
O=C1C(Cl)=CCCN1C(=O)c1cccnc1	4.83	4.83	3.84	8.64	5.67	31	2.55		
O=C(/C=C/c1cccnc1)N1CCC=C(Cl)C1=O	1.9	2.97	2.36	2.97	1.67	47	0.53	Active	fold change (FC) (SAOS-2 [6]): 2
COc1cc(/C=C/C(=O)N2CCC=CC2=O)cc(OC)c1OC [PIPLARTINE]	13.3	10.6	7.34	6.84	9.49	> 100	7.31	Active	Activity (SAOS-2 [3]): Dose-dependent effect; Activity (HCT-116 [5]): Active; Activity (SAOS-2 [7]): inactive; Activity (HCT-116 [8]): Dose-dependent effect; Activity (HCT-116 [19]): Active; Activity (SAOS-2 [13]): 33%; Activity (SAOS-2 [15]): 26%; Activity (HCT-116 [20]): Active; Activity (SAOS-2 [17]): inactive
O=C1C(Cl)=CCCN1C(=O)C1CC1c1ccccc1 (stereo unspecified)	72.9	65.1	64.5	85.1	68.3	> 100	23.5		
O=C1C(Cl)=CCCN1C(=O)c1cnc2ccccc2c1	3.52	8.68	10.2	10.6	6.63	> 100	2.96		
O=C(C#Cc1ccccc1)N1CCC=C(Cl)C1=O	1.19	1.73	0.92	7.93	1.12	> 100	0.42	inactive	fold change (FC) (SAOS-2 [6]): 2
O=C(/C=C/c1ccco1)N1CCC=C(Cl)C1=O	1.27	5.52	4.49	8.3	1.47	> 100	0.28		
O=C1C(Cl)=CCCN1C(=O)c1ccncc1	> 100	> 100	> 100	> 100	> 100	> 100	89.9		
